According to ChEMBL document CHEMBL4152269, “New N-phenylpyrrolamide DNA gyrase B inhibitors: Optimization of efficacy and antibacterial activity” (Eur J Med Chem, 2018):
pIC50: −log10 of the molar value. ≈ marks a conversion by molar mass, not a printed value. Calls of active or inactive are those of the source. No cut-off for these calls is given here.

Legend:
[1] = Inhibition of Escherichia coli C-terminal His6-tagged topoisomerase-4 expressed in Escherichia coli BL21(DE3) preincubated for 10 mins followed by ATP addition measured after 30 mins by purine nucleoside phosphorylase enzyme coupled spectrophotometric method
[2] = Inhibition of Staphylococcus aureus topoisomerase-4 assessed as residual activity preincubated for 10 mins followed by ATP addition measured after 30 mins by purine nucleoside phosphorylase enzyme coupled spectrophotometric method
[3] = system: Staphylococcus aureus; test: Growth inhibition of Staphylococcus aureus ATCC 25923 at 50 uM after 24 hrs by broth microdilution method relative to control; format: functional; settings: ATCC 25923, 24 h, read-out: GI
[4] = system: Enterococcus faecalis; test: Growth inhibition of Enterococcus faecalis ATCC 29212 at 50 uM after 24 hrs by broth microdilution method relative to control; format: functional; settings: ATCC 29212, 24 h, read-out: GI
[5] = system: Escherichia coli; test: Growth inhibition of Escherichia coli ATCC 25922 at 50 uM after 24 hrs by broth microdilution method relative to control; format: functional; settings: ATCC 25922, 24 h, read-out: GI
[6] = system: Pseudomonas aeruginosa; test: Growth inhibition of Pseudomonas aeruginosa ATCC 27853 at 50 uM after 24 hrs by broth microdilution method relative to control; format: functional; settings: ATCC 27853, 24 h, read-out: GI
[7] = system: Escherichia coli; test: Growth inhibition of tolC deficient Escherichia coli JW5503 at 50 uM after 24 hrs by broth microdilution method relative to control; format: functional; settings: JW5503, 24 h, read-out: GI
[8] = system: Escherichia coli; test: Growth inhibition of lpxC deficient Escherichia coli JD17464 at 50 uM after 24 hrs by broth microdilution method relative to control; format: functional; settings: JD17464, 24 h, read-out: GI
[9] = system: Enterococcus faecalis; test: Antibacterial activity against Enterococcus faecalis ATCC 29212 after 18 hrs by broth microdilution method; format: functional; settings: ATCC 29212, 18 h
[10] = system: Staphylococcus aureus; test: Antibacterial activity against Staphylococcus aureus ATCC 29213 after 18 hrs by broth microdilution method; format: functional; settings: ATCC 29213, 18 h
In short: (§1)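 EUCAST/ISO 20776-1 broth microdilution using 12-step serial dilutions in cation-adjusted Mueller-Hinton II broth. About 5 × 10^4 bacteria were inoculated per well and incubated at 37 °C, shaken at 300 rpm, for 18 h. Growth was read as OD600. MIC is the lowest concentration giving background-normalized OD600 below 0.05, from 3 replicates.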

[11] = system: Staphylococcus aureus; test: Antibacterial activity against methicillin-resistant Staphylococcus aureus ATCC 43300 after 18 hrs by broth microdilution method; format: functional; settings: ATCC 43300, 18 h
[12] = system: Escherichia coli; test: Antibacterial activity against Escherichia coli ATCC 25922 up to 50 uM after 18 hrs by broth microdilution method; format: functional, organism-based
In short: (§2)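 Broth microdilution per EUCAST/ISO 20776-1:2006: 12-step serial dilutions of compound in cation-adjusted Mueller-Hinton II broth, about 5 × 10^4 bacteria per well, 37 °C with shaking at 300 rpm, OD600 read after 18 h. MIC is the lowest concentration with background-normalized OD600 below 0.05, i.e. no visible growth; 3 replicates. Top concentration 50 μM.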

[13] = system: Escherichia coli; test: Antibacterial activity against Escherichia coli MG1655 up to 50 uM after 18 hrs by broth microdilution method; format: functional, organism-based; settings: K-12 substr. MG1655; in short: as §2
[14] = system: Escherichia coli; test: Antibacterial activity against Escherichia coli BW25113 up to 50 uM after 18 hrs by broth microdilution method; format: functional, organism-based; in short: as §2
[15] = system: Escherichia coli; test: Antibacterial activity against tolC deficient Escherichia coli BW25113 up to 50 uM after 18 hrs by broth microdilution method; format: functional, organism-based; in short: as §2
[16] = system: Escherichia coli; test: Antibacterial activity against acrB deficient Escherichia coli BW25113 up to 50 uM after 18 hrs by broth microdilution method; format: functional, organism-based; in short: as §2
[17] = system: Escherichia coli; test: Antibacterial activity against dapF deficient Escherichia coli BW25113 up to 50 uM after 18 hrs by broth microdilution method; format: functional, organism-based; in short: as §2
[18] = system: Escherichia coli; test: Antibacterial activity against mrcB deficient Escherichia coli BW25113 up to 50 uM after 18 hrs by broth microdilution method; format: functional, organism-based; in short: as §1
[19] = system: Escherichia coli; test: Antibacterial activity against surA deficient Escherichia coli BW25113 up to 50 uM after 18 hrs by broth microdilution method; format: functional, organism-based; in short: as §2
[20] = system: Escherichia coli; test: Antibacterial activity against Escherichia coli ATCC 25922 after 18 hrs in presence of efflux pump inhibitor PAbetaN by broth microdilution method; format: functional; settings: ATCC 25922, 18 h
In short: as §1, with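 “Efflux pump inhibitor PAβN was added to EUCAST/ISO” for “EUCAST/ISO”, “h, then” for “h. Growth was”, “at” for “as”, “with” for “giving”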

[21] = system: Escherichia coli; test: Antibacterial activity against Escherichia coli MG1655 after 18 hrs in presence of efflux pump inhibitor PAbetaN by broth microdilution method; format: functional; settings: K-12 substr. MG1655, 18 h
In short: as §1, with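 “Efflux pump inhibitor PAβN was added to EUCAST/ISO” for “EUCAST/ISO”, “h, then” for “h. Growth was”, “at” for “as”, “with” for “giving”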

[22] = system: Escherichia coli; test: Antibacterial activity against Escherichia coli BW25113 up to 20 uM after 18 hrs in presence of efflux pump inhibitor PAbetaN by broth microdilution method; format: functional, organism-based
[23] = system: Escherichia coli; test: Antibacterial activity against dapF deficient Escherichia coli BW25113 up to 20 uM after 18 hrs in presence of efflux pump inhibitor PAbetaN by broth microdilution method; format: functional, organism-based
In short: (§3)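 Same EUCAST broth microdilution in cation-adjusted Mueller-Hinton II broth, 12-step compound dilutions, about 5 × 10^4 bacteria per well, 37 °C, 300 rpm, OD600 at 18 h. Parental and mutant strains were co-treated with the efflux pump inhibitor PAβN. MIC taken as normalized OD600 below 0.05; 3 replicates.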

[24] = system: Escherichia coli; test: Antibacterial activity against mrcB deficient Escherichia coli BW25113 up to 20 uM after 18 hrs in presence of efflux pump inhibitor PAbetaN by broth microdilution method; format: functional, organism-based; in short: as §3
[25] = system: Escherichia coli; test: Antibacterial activity against surA deficient Escherichia coli BW25113 after 18 hrs in presence of efflux pump inhibitor PAbetaN by broth microdilution method; format: functional; settings: BW25113, 18 h
In short: as §1, with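 “Efflux pump inhibitor PAβN was added to EUCAST/ISO” for “EUCAST/ISO”, “h, then” for “h. Growth was”, “at” for “as”, “with” for “giving”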

[26] = system: Escherichia coli; test: Antibacterial activity against Escherichia coli MG1655 harboring NOG R136C mutant up to 50 uM after 18 hrs in presence of efflux pump inhibitor PAbetaN by broth microdilution method; format: functional, organism-based; settings: K-12 substr. MG1655
[27] = Cytotoxicity against human HepG2 cells assessed as cell proliferation at 50 uM after 72 hrs by MTS assay relative to control; format: cell-based; settings: read-out: Activity
In short: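 MTS assay in HepG2 grown in Eagle's MEM with 2 mM L-glutamine, penicillin/streptomycin and 10% FBS, at 37 °C under 5% CO2. Cells seeded at 2000 per well and attached for 24 h. Compound added at 50 μM (0.5% DMSO final) for 72 h, then reagent for 3 h and A490 read. […] Triplicate wells, two repeats, Welch's t-test.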

[28] = system: HUVEC; test: Cytotoxicity against HUVEC assessed as reduction in cell proliferation after 72 hrs by MTS assay; format: cell-based; settings: Homo sapiens
In short: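 MTS assay in HUVEC grown in Eagle's MEM with 2 mM L-glutamine, penicillin/streptomycin and 10% FBS, at 37 °C under 5% CO2. Cells seeded at 2000 per well, attached for 24 h, then exposed to six compound concentrations (0.5% DMSO final) for 72 h. Reagent added for 3 h before reading A490. IC50 derived against DMSO-treated cells; triplicate wells, two repeats.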

[29] = biological target: DNA gyrase subunit B (Staphylococcus aureus) (UniProt P0A0K8); test: Inhibition of Staphylococcus aureus DNA gyrase B assessed as residual activity at 1 uM preincubated for 10 mins followed by ATP addition measured after 30 mins by purine nucleoside phosphorylase enzyme coupled spectrophotometric method relative to control
[30] = system: Staphylococcus aureus; test: (§4) Inhibition of Staphylococcus aureus topoisomerase-4 assessed as residual activity at 1 uM preincubated for 10 mins followed by ATP addition measured after 30 mins by purine nucleoside phosphorylase enzyme coupled spectrophotometric method relative to control
[31] = biological target: DNA gyrase subunit B (Escherichia coli, UniProt P0AES6); test: Inhibition of Escherichia coli DNA gyrase by supercoiling assay
[32] = system: Enterococcus faecalis; test: Antibacterial activity against Enterococcus faecalis; format: functional, organism-based
[33] = biological target: DNA gyrase subunit B (Staphylococcus aureus, UniProt P0A0K8); test: Inhibition of Staphylococcus aureus DNA gyrase B preincubated for 10 mins followed by ATP addition measured after 30 mins by purine nucleoside phosphorylase enzyme coupled spectrophotometric method
[34] = system: Escherichia coli; test: as §4, with “Escherichia coli C-terminal His6-tagged” for “Staphylococcus aureus”, “topoisomerase-4 expressed in Escherichia coli BL21(DE3)” for “topoisomerase-4”
[35] = system: Staphylococcus aureus; test: Antibacterial activity against Staphylococcus aureus ATCC 25923 after 18 hrs by broth microdilution method; format: functional; settings: ATCC 25923, 18 h
[36] = system: Escherichia coli; test: Antibacterial activity against tolC deficient Escherichia coli JW5503 after 18 hrs by broth microdilution method; format: functional; settings: JW5503, 18 h

DNA gyrase subunit B (Staphylococcus aureus, UniProt P0A0K8), sequence (P0A0K8 whole entry): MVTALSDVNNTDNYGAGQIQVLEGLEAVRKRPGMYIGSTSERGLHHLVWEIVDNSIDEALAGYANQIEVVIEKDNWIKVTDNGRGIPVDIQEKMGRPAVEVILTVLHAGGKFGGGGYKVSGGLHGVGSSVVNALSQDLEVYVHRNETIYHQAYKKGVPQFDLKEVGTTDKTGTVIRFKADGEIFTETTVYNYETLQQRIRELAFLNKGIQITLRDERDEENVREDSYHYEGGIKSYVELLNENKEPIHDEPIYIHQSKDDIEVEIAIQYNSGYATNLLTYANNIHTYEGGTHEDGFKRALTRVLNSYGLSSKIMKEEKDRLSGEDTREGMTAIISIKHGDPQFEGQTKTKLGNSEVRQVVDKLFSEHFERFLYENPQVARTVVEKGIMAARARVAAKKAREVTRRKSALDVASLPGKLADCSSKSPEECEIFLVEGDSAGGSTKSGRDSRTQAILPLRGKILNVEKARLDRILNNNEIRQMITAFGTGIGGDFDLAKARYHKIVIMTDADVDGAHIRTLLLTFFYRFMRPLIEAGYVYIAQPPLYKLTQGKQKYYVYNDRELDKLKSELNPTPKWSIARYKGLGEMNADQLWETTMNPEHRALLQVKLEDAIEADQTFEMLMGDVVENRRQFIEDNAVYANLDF
DNA gyrase subunit B (Staphylococcus aureus), sequence (P0A0K8 2-644 limits assumed): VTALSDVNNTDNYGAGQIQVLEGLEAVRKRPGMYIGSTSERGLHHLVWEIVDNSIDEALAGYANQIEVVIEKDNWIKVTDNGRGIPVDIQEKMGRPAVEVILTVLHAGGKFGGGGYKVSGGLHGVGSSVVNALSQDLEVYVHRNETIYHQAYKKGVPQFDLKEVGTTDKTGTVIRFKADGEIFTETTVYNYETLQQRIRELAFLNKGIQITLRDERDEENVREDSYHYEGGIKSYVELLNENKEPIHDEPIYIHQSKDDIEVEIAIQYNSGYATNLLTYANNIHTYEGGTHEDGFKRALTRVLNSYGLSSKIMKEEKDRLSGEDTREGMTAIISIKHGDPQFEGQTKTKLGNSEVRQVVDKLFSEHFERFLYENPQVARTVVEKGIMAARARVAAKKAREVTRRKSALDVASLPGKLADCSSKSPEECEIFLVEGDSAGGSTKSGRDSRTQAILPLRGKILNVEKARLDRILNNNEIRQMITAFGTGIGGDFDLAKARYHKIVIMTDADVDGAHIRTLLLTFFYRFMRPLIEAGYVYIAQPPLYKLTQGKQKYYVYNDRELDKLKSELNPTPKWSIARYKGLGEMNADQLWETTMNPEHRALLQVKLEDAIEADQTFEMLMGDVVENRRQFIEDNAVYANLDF

| Structure (SMILES) | pIC50 [1] | pIC50 [2] | inhibition of growth at 50 µM [3] | inhibition of growth at 50 µM [4] | inhibition of growth at 50 µM [5] | inhibition of growth at 50 µM [6] | inhibition of growth at 50 µM [7] | inhibition of growth at 50 µM [8] | MIC90 [9] | Activity [30] | pIC50 [31] | pIC50 [33] | Activity [34] | further results |
| --- | --- | --- | --- | --- | --- | --- | --- | --- | --- | --- | --- | --- | --- | --- |
| Cc1[nH]c(C(=O)Nc2ccc(C(=O)N[C@@H](C)c3n[nH]c(=O)o3)cc2OC(C)C)c(Cl)c1Cl | 4.96 | 4.92 | 100% | 97% | 5% | -1% | 51% | 0% | 1.56 µM (≈ 0.752 µg/mL) | – | – | – | – | MIC90 [10]: 4.17 µM (≈ 2.01 µg/mL); MIC90 [11]: 3.13 µM (≈ 1.51 µg/mL); Activity [12]: inactive; Activity [13]: inactive; Activity [14]: inactive; Activity [15]: inactive; Activity [16]: inactive; Activity [17]: inactive; Activity [18]: inactive; Activity [19]: inactive; MIC90 [20]: 4.6 µM; MIC90 [21]: 10.2 µM; Activity [22]: inactive; Activity [23]: inactive; Activity [24]: inactive; MIC90 [25]: 13.8 µM; Activity [26]: inactive; viability at 72 h, 50 µM [27]: 85%; pIC50 [28]: 4.39 |
| CC(C)Oc1cc(NC(=O)c2cc(Br)c(Br)[nH]2)ccc1C(=O)NCC(=O)O | – | – | 13% | 14% | 9% | -8% | – | – | – | 96% | 6.40 | – | – | Activity [29]: 85% |
| Cc1[nH]c(C(=O)Nc2ccc(C(=O)NCC(=O)O)cc2OC(C)C)c(Cl)c1Cl | 4.96 | – | – | – | – | – | – | – | – | – | – | – | – | MIC [32]: 50 µM (≈ 21.4 µg/mL) |
| CC(C)Oc1cc(C(=O)N[C@@H](C)C(=O)O)ccc1NC(=O)c1cc(Br)c(Br)[nH]1 | – | – | -18% | 70% | 0% | 10% | 6% | -15% | – | 98% | 6.43 | 5.23 | 78% | – |
| COC(=O)[C@H](C)NC(=O)c1ccc(NC(=O)c2[nH]c(C)c(Cl)c2Cl)c(OCCN)c1 | – | 5.43 | 82% | 100% | 67% | 35% | 100% | 47% | 25 µM (≈ 11.4 µg/mL) | – | 7.47 | 6.41 | 89% | MIC90 [35]: 50 µM (≈ 22.9 µg/mL); MIC90 [36]: 25 µM (≈ 11.4 µg/mL) |
